Each structure is given as a SMILES string. Several values for one entry are separate records, joined by “and”; a condition that tells them apart may be missing. Equal entries are not always repeated.

In series [1] the target is Coagulation factor X (Homo sapiens, UniProt P00742). The series can be described thus: Binding affinity against human coagulation factor X.
The target in another series is Prothrombin (Homo sapiens, UniProt P00734). As to the kind of experiment: Binding affinity against human thrombin. The procedure, abridged: (§1)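 Human purified enzymes in 0.1 M sodium phosphate, 0.2 M NaCl, 0.5% PEG 6000, pH 7.4. Inhibitor at 0.00316–10 μM in 8 half-log steps. Substrate S2222 for fXa and trypsin, S2366 for thrombin. Hydrolysis rate read at 405 nm over 30 min, with uninhibited controls. Ki calculated from % activity, Km and substrate concentration. Run in duplicate against internal standards.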

A further series concerns the target Serine protease 1 (Homo sapiens, UniProt P07477). The series can be described thus: Binding affinity against human trypsin. The procedure, abridged:
as §1

Series [2] is described as follows: plasma clearance in dog. It counts as ADME, organism-based, Canis lupus familiaris. The procedure, abridged:
(§2)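 Given intravenously (rabbit: 10 mg/kg/h infusion over 60 min; dog: iv). Plasma protein-precipitated with acetonitrile; quantitation limit 5 nM. Noncompartmental fit. Half-life by nonlinear regression, AUC by trapezoidal rule. Clearance = dose/AUC0→∞. Vdss = Cl × MRT, with MRT = AUMC/AUC.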

The nature of series [3]: Distribution volume at steady state in dog. It counts as ADME, organism-based, Canis lupus familiaris. The conditions noted are these: in vivo, read-out: Vdss. The procedure, abridged:
as §2

Series [4] in a line: (§3) Half life period of the compound. It is filed as ADME. The procedure, abridged:
as §2

Series [5] in a line: Cmax values of the compound. It counts as ADME, organism-based. The conditions noted are these: in vivo. The procedure, abridged: as §2
The species named for series [6] is Oryctolagus cuniculus. The series can be described thus: Tested for inhibition of thrombus formation using arterio-venous shunt device in rabbit. It counts as functional. The procedure, abridged: (§4)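 Rabbit arteriovenous shunt containing silk thread; blood circulated 40 min, then the thread and thrombus were weighed. Compound or saline vehicle infused iv via jugular vein from 1 h before circulation through the end (100 min total). Percent inhibition of thrombus weight per treatment group; ID50 estimated by linear regression.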

Series [7] can be described thus: as §3. It counts as ADME. The procedure, abridged: as §2
The source holds these as a separate data set.

The target of series [8] is T1, Coagulation factor X (Oryctolagus cuniculus, UniProt O19045).
T1 sequence (O19045 whole entry): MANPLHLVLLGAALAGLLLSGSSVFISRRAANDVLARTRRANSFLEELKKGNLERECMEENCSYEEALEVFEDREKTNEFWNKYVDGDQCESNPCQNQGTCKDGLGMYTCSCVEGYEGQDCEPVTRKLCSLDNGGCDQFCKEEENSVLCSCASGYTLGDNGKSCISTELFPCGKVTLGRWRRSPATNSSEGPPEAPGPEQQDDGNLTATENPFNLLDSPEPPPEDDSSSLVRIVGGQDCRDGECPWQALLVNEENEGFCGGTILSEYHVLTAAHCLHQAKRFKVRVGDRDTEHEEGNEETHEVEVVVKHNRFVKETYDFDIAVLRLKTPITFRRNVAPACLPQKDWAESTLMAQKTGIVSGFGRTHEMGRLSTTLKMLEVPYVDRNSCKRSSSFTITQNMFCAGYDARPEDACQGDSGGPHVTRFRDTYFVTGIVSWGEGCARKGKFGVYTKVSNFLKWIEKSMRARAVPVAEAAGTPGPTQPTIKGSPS
As to the kind of experiment: Binding affinity against fXa from rabbit purified enzyme.

In series [9] the target is T1, Coagulation factor X. The series can be described thus: Binding affinity against Coagulation factor X from rabbit purified enzyme.
Series [10] relates to Oryctolagus cuniculus. As to the kind of experiment: Tested for inhibition of thrombus formation using arterio-venous shunt device in rabbit at 0.008-1 mg/kg/h. It counts as functional. The procedure, abridged:
as §4

For series [11], the species on record is Oryctolagus cuniculus. The series can be described thus: Distribution volume at steady state in rabbit. To be noted: in vivo, read-out: Vdss.
Series [12] can be described thus: plasma clearance in rabbit.

Chain of Coagulation factor X (Homo sapiens, UniProt P00742) (P00742 41-179 limits assumed): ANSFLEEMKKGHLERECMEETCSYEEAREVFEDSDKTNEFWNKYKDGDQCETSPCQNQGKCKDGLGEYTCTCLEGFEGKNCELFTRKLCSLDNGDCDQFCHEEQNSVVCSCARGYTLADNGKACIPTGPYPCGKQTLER
Chain of Coagulation factor X (Homo sapiens, UniProt P00742) (P00742 235-488 limits assumed): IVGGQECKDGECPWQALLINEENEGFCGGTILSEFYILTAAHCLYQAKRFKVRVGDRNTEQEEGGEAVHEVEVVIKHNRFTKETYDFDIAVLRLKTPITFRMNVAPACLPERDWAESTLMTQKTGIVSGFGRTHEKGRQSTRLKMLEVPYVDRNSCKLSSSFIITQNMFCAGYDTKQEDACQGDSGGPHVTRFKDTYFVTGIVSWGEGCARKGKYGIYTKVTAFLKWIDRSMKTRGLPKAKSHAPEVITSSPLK
Chain of Serine protease 1 (P07477 whole entry): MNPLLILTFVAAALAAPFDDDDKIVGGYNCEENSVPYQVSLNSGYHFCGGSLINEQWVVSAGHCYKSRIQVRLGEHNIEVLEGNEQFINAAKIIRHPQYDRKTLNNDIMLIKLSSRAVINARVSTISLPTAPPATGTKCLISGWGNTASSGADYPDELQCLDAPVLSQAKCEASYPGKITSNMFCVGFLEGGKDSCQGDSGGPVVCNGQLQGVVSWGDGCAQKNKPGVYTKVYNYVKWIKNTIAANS

What is called Ki is a dissociation constant, usually derived from enzyme kinetics or from competition with a known ligand. In the case of `N=C(N)c1ccc2cnn(CC(=O)Nc3ccc(-c4ccccc4S(N)(=O)=O)cn3)c2c1`, the Ki on Coagulation factor X [1] is 0.0031 µM; at Prothrombin, 6.8 µM; on Serine protease 1, 0.041 µM.

A word on the clearance: it is a measure of how efficiently the substance is removed, as volume per time. Lower therefore signals a low capacity for elimination. In general, half-life refers to the time needed for the level to fall by half in the phase considered. Read a low half-life as fast loss. What is called Cmax is the maximum level reached in the sampled fluid or tissue. The compound `N=C(N)c1ccc2[nH]cc(CC(=O)Nc3ccc(-c4ccccc4S(N)(=O)=O)cc3F)c2c1` had a clearance in series [2] of 1.1 L/h/kg. For the same compound, the Ki at Coagulation factor X [1] came to 0.0031 µM; at Prothrombin, 2.1 µM; on Serine protease 1, 0.27 µM. For the same compound, the Vd in series [3] turned out to be 0.87 L/kg. The half-life in series [4] was 2.5 h. In series [5], this compound showed a Cmax of 1.63 µM.

For the compound `N=C(N)c1ccc2c(c1)ncn2CC(=O)c1ccc(-c2ccccc2)cc1`, at Prothrombin, the inhibition constant (Ki) was over 21 µM.

Turning to `CCOC(=O)C(CCc1ccc(C(=N)N)cc1)Cn1cnc2ccc(C(=N)N)cc21` (stereo not drawn), the inhibition constant Ki is 11.9 µM at Coagulation factor X [1] and over 21 µM on Prothrombin.

`N=C(N)c1ccc2[nH]cc(CC(=O)Nc3ccc(-c4ccccc4S(N)(=O)=O)cc3)c2c1` gave an ID50 in the series filed under Oryctolagus cuniculus [6] of 1.7 µM/h/kg. Besides, the values for the half-life in series [7] and in series [4] were 1.22 h and 0.79 h, respectively. This compound showed a clearance in [2] of 1.22 L/h/kg. Besides, the inhibition constant Ki is 0.006 µM at Coagulation factor X [8]; 1.6 µM and 0.9 µM on Prothrombin; 0.16 µM at Serine protease 1. For the same compound, the Vd in series [3] came to 0.38 L/kg. The highest concentration (Cmax) in [5] is 1.51 µM and 8.7 µM.

Regarding `N=C(N)c1ccc2[nH]cc(CC(=O)Nc3ccc(-c4ccccc4S(N)(=O)=O)cc3Cl)c2c1`, in the series filed under Oryctolagus cuniculus [6], the ID50 is 0.35 µM/h/kg. In addition, the clearance in series [2] was 3 L/h/kg. Further, the inhibition constant (Ki) at Coagulation factor X [9] turned out to be 0.00079 µM; on Coagulation factor X [1], 0.0007 µM; at Prothrombin, 0.5 µM; on Serine protease 1, 0.14 µM. Further, in series [3], the Vd amounted to 2.01 L/kg. Besides, in series [4], the half-life was 1.75 h. In [5], the concentration peaked (Cmax) at 0.65 µM.

Turning to `Cc1cc(-c2ccccc2S(N)(=O)=O)ccc1NC(=O)Cc1c[nH]c2ccc(C(=N)N)cc12`, the inhibition constant Ki on Coagulation factor X [1] amounted to 0.0023 µM; on Prothrombin it was 1 µM; on Serine protease 1, 0.34 µM.

For `CN(C(=O)Cc1c[nH]c2ccc(C(=N)N)cc12)c1ccc(-c2ccccc2S(N)(=O)=O)cc1`, the Ki at Coagulation factor X [1] is 0.041 µM; on Prothrombin, 14 µM; at Serine protease 1, 0.6 µM.

`N=C(N)c1ccc2[nH]cc(CC(=O)Nc3ccc(-c4ccccc4S(N)(=O)=O)cn3)c2c1` returned an ID50 in the series filed under Oryctolagus cuniculus [6] of 0.3 µM/h/kg. Also, the clearance in series [2] is 3.7 L/h/kg. The inhibition constant Ki at Coagulation factor X [9] is 0.00093 µM; at Coagulation factor X [1], 0.00092 µM and 0.00044 µM; on Prothrombin it was 2.1 µM; at Serine protease 1, 0.15 µM. In [3], the Vd is 1.9 L/kg. This compound also had a half-life in series [4] of 0.4 h. Also, the Cmax in series [5] stood at 2.2 µM.

As to `CNS(=O)(=O)c1ccccc1-c1ccc(NC(=O)Cc2c[nH]c3ccc(C(=N)N)cc23)cc1`, the results for the Ki at Coagulation factor X [1], at Prothrombin and on Serine protease 1 were 0.0034 µM, 0.9 µM and 0.12 µM, respectively.

Turning to `CN(C)S(=O)(=O)c1ccccc1-c1ccc(NC(=O)Cc2c[nH]c3ccc(C(=N)N)cc23)cc1`, the values for the inhibition constant (Ki) on Coagulation factor X [1], on Prothrombin and on Serine protease 1 were 0.007 µM, 1.7 µM and 0.39 µM, respectively.

In the case of `CCOC(=O)C(CCc1ccc(C(=N)N)cc1)Cn1cnc2cc(C(=N)N)ccc21` (stereo not drawn), the Ki is 2.2 µM on Coagulation factor X [1] and over 21 µM on Prothrombin.

As to `N=C(N)c1ccc2ncn(CC(=O)c3ccc(-c4ccccc4S(N)(=O)=O)cc3)c2c1`, the Ki at Coagulation factor X [1] stood at 0.24 µM; at Prothrombin, 2.8 µM; at Serine protease 1, 0.3 µM.

For the compound `CCOC(=O)C(CCc1cccc(C(=N)N)c1)Cn1cnc2cc(C(=N)N)ccc21` (stereo not drawn), the inhibition constant Ki is 2 µM on Prothrombin and 0.22 µM at Serine protease 1.

Consider `N=C(N)c1ccc2c(c1)ncn2CC(=O)Nc1ccc(-c2ccccc2)cc1`, for which the values for the inhibition constant Ki at Coagulation factor X [1], on Prothrombin and on Serine protease 1 were 3.9 µM, 12.5 µM and over 2.5 µM, respectively.

On to `N=C(N)c1ccc2c(c1)ncn2CC(=O)Nc1ccc(-c2ccccc2S(N)(=O)=O)cc1`, for which the figures for the Ki at Coagulation factor X [1], at Prothrombin and at Serine protease 1 were 0.4 µM, 2.7 µM and 0.13 µM, respectively.

Consider `N=C(N)c1ccc2[nH]cc(CC(=O)Nc3ccc(-c4ccccc4S(N)(=O)=O)cc3Br)c2c1`, for which the clearance in series [2] was 1.34 L/h/kg. For the same compound, the inhibition constant Ki at Coagulation factor X [9] turned out to be 0.0009 µM; on Coagulation factor X [1], 0.00032 µM; on Prothrombin it was 0.2 µM; at Serine protease 1, 0.12 µM. Moreover, the Vd in series [3] stood at 0.67 L/kg. Further, the ID50 in the series with Oryctolagus cuniculus [10] was determined as 0.14 µM/h/kg. Further, the half-life in [4] was 1.8 h. In addition, the concentration in [5] peaked (Cmax) at 1.43 µM.

As to `CCOC(=O)C(CCc1cccc(C(=N)N)c1)Cn1cnc2ccc(C(=N)N)cc21` (stereo not drawn), the Ki on Coagulation factor X [1] was 0.7 µM; at Prothrombin, 1.9 µM; on Serine protease 1 it was 0.82 µM.

As for `N=C(N)c1ccc2[nH]cc(CC(=O)Nc3ccc(-c4ccccc4S(N)(=O)=O)cc3I)c2c1`, the Ki on Coagulation factor X [1] came out at 0.0006 µM; on Prothrombin, 0.2 µM; on Serine protease 1 it was 0.24 µM.

As for `Cn1cc(CC(=O)Nc2ccc(-c3ccccc3S(N)(=O)=O)cn2)c2cc(C(=N)N)ccc21`, the inhibition constant (Ki) was determined as 0.089 µM at Coagulation factor X [1], 21 µM at Prothrombin and 1.5 µM on Serine protease 1.

On to `CCNS(=O)(=O)c1ccccc1-c1ccc(NC(=O)Cc2c[nH]c3ccc(C(=N)N)cc23)cc1`, for which the Ki was found to be 0.0041 µM at Coagulation factor X [1], 0.8 µM at Prothrombin and 0.16 µM on Serine protease 1.

With `CCCNS(=O)(=O)c1ccccc1-c1ccc(NC(=O)Cc2c[nH]c3ccc(C(=N)N)cc23)cc1`, the inhibition constant Ki was 0.008 µM at Coagulation factor X [1], 0.4 µM at Prothrombin and 0.18 µM at Serine protease 1.

`N=C(N)c1ccc2ncn(CC(=O)Nc3ccc(-c4ccccc4S(N)(=O)=O)cc3)c2c1` had a half-life in series [7] of 0.96 h. For the same compound, the inhibition constant (Ki) came to 0.0024 µM on Coagulation factor X [1], 2.2 µM at Prothrombin and 0.047 µM at Serine protease 1. The Vd in the series listed under Oryctolagus cuniculus [11] was determined as 3.04 L/kg. Moreover, the clearance in series [12] is 4.4 L/h/kg. In series [5], this compound gave a Cmax of 3.85 µM.

For the compound `N=C(N)c1ccc2ncn(CC(=O)c3ccc(-c4ccccc4)cc3)c2c1`, the Ki at Coagulation factor X [1] was 0.12 µM; on Prothrombin it was 1.2 µM; at Serine protease 1 it was 0.32 µM.

As to `N=C(N)c1ccc2ncn(CC(=O)Nc3ccc(-c4ccccc4)cc3)c2c1`, the results for the Ki on Coagulation factor X [1], at Prothrombin and at Serine protease 1 were 0.22 µM, 4.7 µM and 0.48 µM, respectively.

For the compound `N=C(N)c1ccc2c(c1)C(CC(=O)Nc1ccc(-c3ccccc3S(N)(=O)=O)cc1)CN2` (single isomer, unassigned; (+)), the Ki on Coagulation factor X [1] worked out at 0.00071 µM; on Prothrombin, 1.5 µM; at Serine protease 1, 0.14 µM.

For `N=C(N)c1ccc2c(c1)C(CC(=O)Nc1ccc(-c3ccccc3S(N)(=O)=O)cc1)CN2` (single isomer, unassigned; (-)), the inhibition constant Ki on Coagulation factor X [1] was 0.052 µM; on Prothrombin it was 17 µM; at Serine protease 1, 0.4 µM.

(Values after ChEMBL document CHEMBL1133520, “Design, synthesis, and biological evaluation of potent and selective amidino bicyclic factor Xa inhibitors” (J Med Chem, 2000).)
